# The sample as a whole holds a higher share of hits than the screen did.
# TNAP act mid DEA: activates human TNAP at intermediate phosphate acceptor concentration; activation factor at 20 µM; purified TNAP, CDP-star luminescence, 100 mM DEA, 30 min; hits give high values; scale: 0 levamisole-inhibited, 1 vehicle-only enzyme; 64,000 tested, under 10 active;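 active means activation factor of at least 2 at 20 µM, relative to controls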
# Candida biofilm: kills Candida albicans biofilms; C. albicans biofilm + clotrimazole, Alamar Blue; inhibition, % at 6 µM; 85,000 compounds, 0.14% hits;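 active means inhibition above 20%; inactive means inhibition below 20%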;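 further: preformed 24 hr biofilms exposed to compound for 48 hr; 0% = biofilm without compound and 100% = blank killed by clotrimazole plus chlorhexidine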
# HEK293 NFkB inh: lowers PMA/ionomycin-induced NF-kB signal in HEK293 cells. HEK-293 NF-kB luciferase reporter, luminescence. inhibition, % at 3 µM. 62,000 compounds, 0.21% hits. AID 465;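 active means inhibition above the mean of all tested compounds plus 3 SD, cut at about 40% in these data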;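 further: 0% = stimulated DMSO wells and 100% = 10 µM reference inhibitor 5653914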
#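 System – HEK-293 cells with stable firefly luciferase reporter driven by four HIV NF-kB elements · Doses – one dose, 3 µM · Schedule – 1 h compound pre-incubation, 16 h PMA/ionomycin at 37 °C · Technique – luminescence from luciferase substrate reagent · Measure – percent inhibition normalized per plate to DMSO and reference-inhibitor controls · Replicates – tested once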
# MMP-13 inhibitor: MMP13 (human) collagenase inhibition. P45452. MMP-13 fTHP FRET cleavage, Mca fluorescence. inhibition, % at 4 µM. 65,000 compounds, 0.07% hits;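 active means inhibition above the mean of compound-free control plate wells plus 3 SD, cut at about 14% in these data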;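 further: 0% = DMSO wells and 100% = wells with reference MMP-13 inhibitor after basal subtraction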
# Jurkat tox 60K: cytotoxicity toward Jurkat cells | Jurkat E6.1 viability, ATP luminescence, 48 h | inhibition, % at 4 µM | 56,000 compounds, 1.2% hits | AID 463;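 active means inhibition above the mean inhibition of all tested compounds plus 3 SD, cut at about 28% in these data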
# An asterisk follows results filed as active; x = not tested or not shown.
SMILES,TNAP act mid DEA,Candida biofilm,HEK293 NFkB inh,MMP-13 inhibitor,Jurkat tox 60K
O=C(Nc1nc(-c2nc3ccccc3s2)cs1)c1ccc(S(=O)(=O)N2CCOCC2)cc1,0.9,6,-16,3,50*
O=c1cc(-c2ccccc2)[nH]c2nc3ccccc3n12,0.7,-1,-10,-72,47*
CC1=C(C(N)=O)C(c2ccncc2)n2nc(-c3ccccc3Cl)nc2N1 (centres undefined),0.9,21*,10,-1,-14
O=C(Nc1nc(-c2ccccc2)cs1)C1CCCN(S(=O)(=O)c2ccccc2)C1 (centres undefined),0.9,8,11,-11,39*
CCn1c(SCC(=O)Nc2cccc(C)c2)nc2c(c1=O)SC(C)C2 (centres undefined),0.8,3,14,0,4
COCCNc1nc2c(c(=O)n(C)c(=O)n2C)n1Cc1cccc(C)c1,0.9,5,8,3,28*
Cc1csc2ncc(C(=O)NCc3ccc4c(c3)OCO4)c(=O)n12,1,4,0,16*,-3
Cc1ccccc1OCc1nnc(SCC(=O)Nc2ccc(N3CCOCC3)c(Cl)c2)n1C,x,5,x,x,x
Cc1ccccc1NS(=O)(=O)c1ccc(OCC(=O)N2CCCCC2)cc1,x,-5,x,x,x
CCCN(CCC)S(=O)(=O)c1ccc(C(=O)Nc2nnc(-c3cccc(OC)c3)o2)cc1,1,0,45*,3,10
Cc1ccc(S(=O)(=O)N(CC(=O)NCc2ccco2)Cc2ccc(F)cc2)cc1,1,x,20,3,x
COc1cc(C2C(C#N)=C(N)Oc3cc(N(C)C)ccc32)cc2c1OCO2 (centres undefined),0.9,7,63*,7,15
Cc1nn(Cc2ccccc2Cl)c(C)c1C(=O)Nc1nnc(C2CC2)s1,0.9,-1,52*,-2,47*
Cc1nn(-c2ccccc2)c2c1C(c1ccncc1)C(C#N)=C(N)O2 (centres undefined),1,x,1,10,-2
COc1cccc(-c2nnc3n2N=C(c2cc(OC)ccc2OC)CS3)c1,0.9,x,17,0,x
Fc1cccc(Nc2cc(-n3cccn3)ncn2)c1,0.8,1,16,-8,26
O=C1CS/C(=N\C(=O)N2c3ccccc3Sc3ccccc32)N1,0.8,2,2,0,0
O=c1oc2ccccc2n1Cc1ccccc1Cl,0.9,21*,14,1,4
O=C(NC1=NCCS1)C1COc2ccccc2O1 (centres undefined),1,6,58*,-6,7
COc1ccc(OCc2nn3c(-c4cccc(OC)c4)nnc3s2)cc1,0.8,-1,8,16*,4
COc1ccc(-c2cc(C(F)(F)F)nc(SCC(=O)Nc3cc(C)on3)n2)cc1,0.9,4,0,-17,-3
c1ccc(OCCCCn2cnc3ccccc32)cc1,1,9,2,4,33*
Clc1ccc(OCCN2CCN(c3ncnc4sccc34)CC2)cc1,0.9,x,62*,-10,44*
Cc1ccc(S(=O)(=O)NCC(=O)N(CC(=O)NCC2CCCO2)Cc2ccccc2)cc1 (centres undefined),1,20*,7,-2,0
Cc1ccc(-n2ncc3c(=O)n(CC(=O)NCc4ccco4)cnc32)cc1,1,9,4,-12,-6
SMILES,TNAP act mid DEA,Candida biofilm,HEK293 NFkB inh,MMP-13 inhibitor,Jurkat tox 60K
Cc1[nH]n2c(=O)cc(C(C)(C)C)nc2c1-c1ccccc1,2*,0,12,-44,8
CCOC(=O)C1CCN(Cc2ccc(O)c3ncccc23)CC1,1,5,9,-10,43*
CN1CCN(Cc2nc3c(c(=O)n(C)c(=O)n3C)n2CCc2ccccc2)CC1,0.9,8,16,3,-2
CCCCCOC(=O)CSc1nnc(-c2ccccc2)c(=O)[nH]1,1,x,3,2,-2
Cc1nc(-c2ccccc2)cc(N2CCCC2)n1,1,x,2,1,1
CCCCn1c2c(c(=N)c3c1CCC3)CCC2,0.9,9,10,7,69*
CCn1cc(CNC(=O)CCSc2nc(-c3ccco3)cc(C(F)(F)F)n2)cn1,x,5,x,x,x
CNC(=O)c1sc2nc(-c3ccc(OC)cc3)cn2c1C,0.9,12,-36,-3,-7
CCCCN(C)S(=O)(=O)c1ccc(C(=O)Nc2nnc(-c3cccs3)o2)cc1,0.9,6,14,-2,28*
Cc1csc2ncc(C(=O)NCc3ccccc3Cl)c(=O)n12,0.9,10,7,-84,-11
Cc1ccccc1-n1nnnc1Sc1nnnn1-c1ccccc1,x,8,x,x,x

# Assay outcomes deposited in PubChem by several laboratories.
